{"source": "paper PMC5074691", "about": "(Cell reports, 2016)", "molecules": {"B1": {"name": "His-ATPase-CW: MORC3 construct harboring linked ATPase and CW domains (aa 1-455), His-tagged (protein)", "chain": "MAAQPPRGIRLSALCPKFLHTNSTSHTWPFSAVAELIDNAYDPDVNAKQIWIDKTVINDHICLTFTDNGNGMTSDKLHKMLSFGFSDKVTMNGHVPVGLYGNGFKSGSMRLGKDAIVFTKNGESMSVGLLSQTYLEVIKAEHVVVPIVAFNKHRQMINLAESKASLAAILEHSLFSTEQKLLAELDAIIGKKGTRIIIWNLRSYKNATEFDFEKDKYDIRIPEDLDEITGKKGYKKQERMDQIAPESDYSLRAYCSILYLKPRMQIILRGQKVKTQLVSKSLAYIERDVYRPKFLSKTVRITFGFNCRNKDHYGIMMYHRNRLIKAYEKVGCQLRANNMGVGVVGIIECNFLKPTHNKQDFDYTNEYRLTITALGEKLNDYWNEMKVKKNTEYPLNLPVEDIQKRPDQTWVQCDACLKWRKLPDGMDQLPEKWYCSNNPDPQFRNCEVPEEPEDE", "modifications": "left off: His tag, end not stated, kept"}, "B2": {"name": "His-ATPase: His-tagged isolated ATPase domain of MORC3 (aa 1-392) (protein)", "chain": "MAAQPPRGIRLSALCPKFLHTNSTSHTWPFSAVAELIDNAYDPDVNAKQIWIDKTVINDHICLTFTDNGNGMTSDKLHKMLSFGFSDKVTMNGHVPVGLYGNGFKSGSMRLGKDAIVFTKNGESMSVGLLSQTYLEVIKAEHVVVPIVAFNKHRQMINLAESKASLAAILEHSLFSTEQKLLAELDAIIGKKGTRIIIWNLRSYKNATEFDFEKDKYDIRIPEDLDEITGKKGYKKQERMDQIAPESDYSLRAYCSILYLKPRMQIILRGQKVKTQLVSKSLAYIERDVYRPKFLSKTVRITFGFNCRNKDHYGIMMYHRNRLIKAYEKVGCQLRANNMGVGVVGIIECNFLKPTHNKQDFDYTNEYRLTITALGEKLNDYWNEMKVKKNTE", "modifications": "left off: His tag, end not stated, kept"}}, "key": {"MORC3 His-ATPase-CW": {"system": "MORC3 His-ATPase-CW", "assay": "ATPase assay", "format": "biochemical, human", "conditions": "with DNA", "procedure,_shortened": "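Human MORC3 His-ATPase-CW (aa 1–455), expressed in E. coli Rosetta2(DE3) pLysS, Ni-NTA purified in HEPES buffers, used at 1.5–3.0 μM. Run 20 min at 22 °C or 30 min at 30 °C, read at A360. SD from ≥3 experiments (two at 30 °C).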"}, "Widom 601 DNA": {"system": "Widom 601 DNA", "assay": "EMSA with Widom 601 DNA", "format": "binding", "conditions": "1 to 20 molar excess protein; 601 DNA (3 pM); 20 mM Tris-HCl pH 7.5, 150 mM NaCl, 2 mM DTT; 1 h, room temperature", "procedure,_shortened": "(§1)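 MORC3 His-ATPase (aa 1–392, E. coli-expressed, Ni-NTA purified) is titrated onto the nucleic acid substrate; for 601 DNA, His-ATPase-CW (aa 1–455) is also tested. Mixtures run on 5% polyacrylamide gels in 0.2x TB at 150 V for 1 h on ice, then are stained with ethidium bromide and imaged.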"}, "MORC3-CW E453A": {"system": "MORC3-CW E453A", "assay": "1H,15N TROSY/HSQC NMR titration and competition on MORC3-CW E453A", "format": "binding, human"}, "[1]": {"system": "reconstituted nucleosome core particles (NCPs)", "assay": "EMSA with nucleosome core particles", "format": "binding", "conditions": "1 to 20 molar excess protein; NCPs (3 pM); 20 mM Tris-HCl pH 7.5, 150 mM NaCl, 2 mM DTT; 1 h, room temperature", "procedure,_shortened": "as §1"}}, "data": [{"molecule": "B1", "values": [{"measurement": "effect of linked CW on rate of hydrolysis in the presence of DNA", "setting": "MORC3 His-ATPase-CW", "result": "considerably decreased the rate of hydrolysis in the presence of DNA"}, {"measurement": "DNA binding by EMSA", "setting": "Widom 601 DNA", "result": "impaired"}]}, {"molecule": "B2", "values": [{"measurement": "chemical shift perturbation / complex formation in TROSY", "setting": "MORC3-CW E453A; 10 mM HEPES pH 7.4, 100 mM NaCl, 1 mM TCEP, 7% D2O, 298K", "result": "Substantial chemical shift perturbations"}, {"measurement": "displacement of H3K4me0 from CW E453A:H3K4me0 complex", "setting": "MORC3-CW E453A; His-ATPase titrated into CW E453A:H3K4me0 (1:4), 10 mM HEPES pH 7.4", "result": "could not efficiently displace H3K4me0"}, {"measurement": "DNA binding by EMSA", "setting": "Widom 601 DNA", "result": "resulted in a shift of the DNA and/or NCP bands"}, {"measurement": "NCP binding by EMSA", "setting": "[1]", "result": "resulted in a shift of the DNA and/or NCP bands"}]}]}
